Measurements from ChEMBL document CHEMBL1142209, “Inhibition of Plasmodium falciparum choline kinase by hexadecyltrimethylammonium bromide: a possible antimalarial mechanism” (Antimicrob Agents Chemother, 2007).

Key:
Plasmodium falciparum [1] = test: Inhibition of Plasmodium falciparum choline kinase at 150 uM in presence of 250 uM ATP
Plasmodium falciparum [2] = test: Inhibition of Plasmodium falciparum choline kinase at 150 uM in presence of 100 uM ATP
Plasmodium falciparum [3] = test: Inhibition of Plasmodium falciparum choline kinase at 50 uM in presence of 250 uM ATP
Plasmodium falciparum [4] = test: Inhibition of Plasmodium falciparum choline kinase at 50 uM in presence of 100 uM ATP
Plasmodium falciparum [5] = test: Inhibition of Plasmodium falciparum choline kinase
Outline: (§1)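 Purified recombinant PfCK (5 μg; Ni-NTA affinity plus gel filtration) incubated at 37°C for 45 min in 100 mM Tris-Cl pH 8.8, 5 mM ATP, 6 mM MgCl2, 250 μM [methyl-14C]choline (5.6 mCi/mmol). Stopped with Dowex-50W slurry; [14C]phosphocholine in supernatant counted by scintillation. DMSO control = 100%. Three experiments in triplicate.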

Plasmodium yoelii [6] = test: Antimalarial activity against intraperitoneal inoculated Plasmodium yoelii N67 in Swiss mice (Mus musculus) at 5 mg/kg intraperitoneal dose on day 4; format: functional, organism-based; parameters: dose 5 mg/kg; settings: N-67
Outline: (§2)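 P. yoelii N-67 in Swiss mice (22 ± 2 g, five per group), 1 × 10^5 parasitized RBC i.p. on day 0. Aqueous suspension given i.p. (0.20 ml) from 6 h post-inoculation, days 0–3. Day-4 parasitemia from Giemsa smears; % suppression = [(C − T)/C] × 100 on group means vs vehicle.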

Plasmodium falciparum [7] = test: Inhibition of Plasmodium falciparum NF54 as [3H]hypoxanthine uptake at 20 uM; format: functional, organism-based
Outline: (§3)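 Asynchronous P. falciparum NF-54 in human B+ erythrocytes (1% hematocrit, 0.5–0.7% parasitemia) exposed to compound (DMSO stock diluted in RPMI) for 48 h. Then washed and pulsed 48 h with [3H]hypoxanthine 0.7 μCi/well. Harvested on glass-fibre filters and counted by scintillation. % inhibition vs DMSO control; three experiments in triplicate.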

Plasmodium yoelii [8] = test: Antimalarial activity against intravenously inoculated Plasmodium yoelii N67 in Swiss mice (Mus musculus) at 10 mg/kg intraperitoneal dose on day 4; format: functional, organism-based; parameters: dose 10 mg/kg; settings: N-67
Outline: (§4)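 P. yoelii N-67 in Swiss mice (22 ± 2 g, five per group), 1 × 10^4 parasitized RBC i.v. on day 0. Aqueous suspension given i.p. (0.20 ml) from 6 h post-inoculation, days 0–3. Day-4 parasitemia from Giemsa smears; % suppression = [(C − T)/C] × 100 on group means vs vehicle.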

Plasmodium yoelii [9] = test: Antimalarial activity against intravenously inoculated Plasmodium yoelii N67 in Swiss mice (Mus musculus) at 5 mg/kg intraperitoneal dose on day 4; format: functional, organism-based; parameters: dose 5 mg/kg; settings: N-67; outline: as §4
Plasmodium falciparum [10] = test: Inhibition of choline kinase in Plasmodium falciparum NF54 assessed as incorporation of [methlyl-14C]choline into phosphocholine at 10 uM
Outline: (§5)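 NF-54 culture (15% parasitemia, 5% hematocrit) treated 1 h at 37°C (90% N2, 5% CO2) and washed. Labelled 4 h with 40 μM [methyl-14C]choline (5.6 mCi/mmol). Cells lysed in 5% TCA with freeze-thaw; phosphatidylcholine counted in pellet. Ether-extracted supernatant split on Dowex-50W: phosphocholine unbound, free choline eluted with 1 N HCl. Compared with DMSO control.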

Plasmodium falciparum [11] = test: Growth inhibition of schizont Plasmodium falciparum NF54 at 10 uM; format: functional, organism-based
Outline: (§6)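 Sorbitol-synchronized NF-54 at 0.5% ring parasitemia, 1% hematocrit. Rings (0 h), trophozoites (24 h) or schizonts (36 h) exposed 8 h in CRPMI, then washed out. [3H]hypoxanthine (0.7 μCi/well) added at 24, 48 or 60 h respectively; harvest at 72 h and scintillation count. Read against stage-matched DMSO control; three experiments in triplicate.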

Plasmodium falciparum [12] = test: Inhibition of phosphocholine biosynthesis in Plasmodium falciparum NF54 as intracellular free choline at 10 uM; format: functional, organism-based; outline: as §5
Plasmodium falciparum [13] = test: Inhibition of Plasmodium falciparum NF54 ring stage at 30 uM; format: functional, organism-based; outline: as §6
Plasmodium falciparum [14] = test: Inhibition of Plasmodium falciparum NF54 trophozoite at 10 uM; format: functional, organism-based; outline: as §6
Plasmodium falciparum [15] = test: Inhibition of Plasmodium falciparum NF54 as [3H]hypoxanthine uptake at 10 uM; format: functional, organism-based; outline: as §3
Plasmodium falciparum [16] = test: Inhibition of Plasmodium falciparum choline kinase at 100 uM; outline: as §1
Plasmodium yoelii [17] = test: Antimalarial activity against intraperitoneal inoculated Plasmodium yoelii N67 in Swiss mice (Mus musculus) at 10 mg/kg intraperitoneal dose on day 4; format: functional, organism-based; parameters: dose 10 mg/kg; settings: N-67; outline: as §2
Plasmodium yoelii [18] = test: Antimalarial activity at day 4 against intravenously inoculated Plasmodium yoelii N67 in Swiss mice (Mus musculus) at 20 mg/kg intraperitoneal dose; format: functional, organism-based; parameters: dose 20 mg/kg; settings: N-67; outline: as §4
Plasmodium yoelii [19] = test: Antimalarial activity against intraperitoneal inoculated Plasmodium yoelii N67 in Swiss mice (Mus musculus) at 20 mg/kg intraperitoneal dose on day 4; format: functional, organism-based; parameters: dose 20 mg/kg; settings: N-67; outline: as §2
Plasmodium falciparum [20] = test: Inhibition of phosphatidylcholine biosynthesis in Plasmodium falciparum NF54 as [methlyl-14C]choline uptake; format: functional, organism-based; outline: as §5

Molecule | inhibition (Plasmodium falciparum [1]) [%] | inhibition (Plasmodium falciparum [2]) [%] | inhibition (Plasmodium falciparum [3]) [%] | inhibition (Plasmodium falciparum [4]) [%] | Activity (Plasmodium falciparum [5]) | Activity (Plasmodium yoelii [6]) [%] | inhibition (Plasmodium falciparum [7]) [%] | Activity (Plasmodium yoelii [8]) [%] | Activity (Plasmodium yoelii [9]) [%] | inhibition (Plasmodium falciparum [10]) [%] | inhibition (Plasmodium falciparum [11]) [%] | inhibition (Plasmodium falciparum [12]) [%] | inhibition (Plasmodium falciparum [13]) [%] | inhibition (Plasmodium falciparum [14]) [%] | inhibition (Plasmodium falciparum [15]) [%] | inhibition (Plasmodium falciparum [16]) [%] | Activity (Plasmodium yoelii [17]) [%] | Activity (Plasmodium yoelii [18]) [%] | Activity (Plasmodium yoelii [19]) [%] | Activity (Plasmodium falciparum [20])
C[N+]1(C)CCOC(O)(c2ccc(-c3ccc(C4(O)C[N+](C)(C)CCO4)cc3)cc2)C1 (stereo unspecified) | 18 | 18 | 16 | 16 |  |  |  |  |  |  |  |  |  |  |  |  |  |  |  | 
hexadecyltrimethylammonium bromide |  |  |  | 60 | Dose-dependent effect | 36.8 | 81 | 64.2 | 48.7 | 57 | 51 | 42 | 33.3 | 62 | 62 | 60 | 52.4 | 83.7 | 77.2 | Dose-dependent effect
